Measurements reported in ChEMBL document CHEMBL1154352, “Toll-like receptor 7 selective synthetic oligoribonucleotide agonists: synthesis and structure-activity relationship studies” (J Med Chem, 2009).
The source made the active and inactive calls.

Tests used:
[1] = tested on: PBMC; assay: Immunomodulatory activity in human PBMC assessed as induction of MIP1beta after 24 hrs; type: functional, cell-based
How it was run: (§1)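 Human PBMCs plated at 5 × 10^6 cells/mL; compounds dissolved in PBS added at various concentrations, 37 °C for 24 h. Supernatant cytokines/chemokines quantified with human Luminex multiplex kit.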

[2] = tested on: PBMC; assay: Immunomodulatory activity in human PBMC assessed as induction of TNFalpha after 24 hrs; type: functional, cell-based; how it was run: as §1
[3] = tested on: PBMC; assay: Immunomodulatory activity in human PBMC assessed as induction of IP10 after 24 hrs; type: functional, cell-based; how it was run: as §1
[4] = tested on: PBMC; assay: Immunomodulatory activity in human PBMC assessed as induction of IL6 after 24 hrs; type: functional, cell-based; how it was run: as §1
[5] = tested on: PBMC; assay: Immunomodulatory activity in human PBMC assessed as induction of MIP1alpha after 24 hrs; type: functional, cell-based; how it was run: as §1
[6] = organism: Homo sapiens; assay: Immunostimulatory activity in human mDC assessed as induction of IL12 at 100 ug/ml after 24 hrs; type: functional
How it was run: (§2)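 Human mDCs isolated from PBMCs by CD19+ B-cell depletion then BDCA1 positive selection; plated at 1 × 10^6 cells/mL, compounds in PBS, 37 °C for 24 h; supernatant cytokines by human Luminex multiplex. Representative of four independent experiments.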

[7] = tested on: PBMC; assay: Immunomodulatory activity in human PBMC assessed as induction of MCP1 after 24 hrs; type: functional, cell-based; how it was run: as §1
[8] = tested on: PBMC; assay: Immunomodulatory activity in human PBMC assessed as induction of IFNalpha after 24 hrs; type: functional, cell-based; how it was run: as §1
[9] = organism: Homo sapiens; assay: Immunostimulatory activity in human mDC assessed as induction of IFNalpha at 100 ug/ml after 24 hrs; type: functional; how it was run: as §2
[10] = tested on: PBMC; assay: Immunomodulatory activity in human PBMC assessed as induction of IL1-beta after 24 hrs; type: functional, cell-based; how it was run: as §1
[11] = organism: Homo sapiens; assay: Immunostimulatory activity in human mDC assessed as induction of TNFalpha at 100 ug/ml after 24 hrs; type: functional; how it was run: as §2
[12] = tested on: Mus musculus; assay: Immunomodulatory activity in C57BL/6 mouse assessed as induction of IL12 release at 25 mg/kg, sc after 2 hrs by ELISA; type: functional, organism-based; set-up: dose 25 mg/kg
How it was run: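 Female C57BL/6 wild-type mice, 5–8 weeks old, n=3; compounds given subcutaneously at 10 or 25 mg/kg. Retro-orbital blood at 2 h; serum cytokines by mouse Luminex multiplex or IL-12 ELISA.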

[13] = organism: Homo sapiens; assay: Immunostimulatory activity in human mDC assessed as induction of IP10 at 100 ug/ml after 24 hrs; type: functional; how it was run: as §2
[14] = tested on: PBMC; assay: Immunomodulatory activity in human PBMC assessed as induction of IP10 at 50 ug/ml after 24 hrs; type: functional, cell-based; how it was run: as §1
[15] = tested on: PBMC; assay: Immunomodulatory activity in human PBMC assessed as induction of IL10 after 24 hrs; type: functional, cell-based; how it was run: as §1
[16] = tested on: PBMC; assay: Immunomodulatory activity in human PBMC assessed as induction of MIP1alpha at 50 ug/ml after 24 hrs; type: functional, cell-based; how it was run: as §1
[17] = tested on: PBMC; assay: Immunomodulatory activity in human PBMC assessed as induction of IFNalpha at 50 ug/ml after 24 hrs; type: functional, cell-based; how it was run: as §1
[18] = tested on: PBMC; assay: Immunomodulatory activity in human PBMC assessed as induction of IL12 after 24 hrs; type: functional, cell-based; how it was run: as §1
[19] = tested on: PBMC; assay: Immunomodulatory activity in human PBMC assessed as induction of MIP1beta at 50 ug/ml after 24 hrs; type: functional, cell-based; how it was run: as §1
[20] = tested on: PBMC; assay: Immunomodulatory activity in human PBMC assessed as induction of TNFalpha at 50 ug/ml after 24 hrs; type: functional, cell-based; how it was run: as §1

Measured: Activity

Nc1ccn([C@@H]2O[C@H](COP(=O)(S)O[C@H]3[C@@H](O)[C@H](n4cnc5c(N)ncnc54)O[C@@H]3COP(=O)(S)O[C@H]3[C@@H](O)[C@H](n4cnc5c(N)ncnc54)O[C@@H]3CO)[C@@H](OP(=O)(S)OC[C@H]3O[C@@H](n4ccc(=O)[nH]c4=O)[C@H](O)[C@@H]3OP(=O)(S)OC[C@H]3O[C@@H](n4ccc5c(=O)[nH]c(N)nc54)[C@H](O)[C@@H]3OP(=O)(S)OC[C@H]3O[C@@H](n4cnc5c(N)ncnc54)[C@H](O)[C@@H]3OP(=O)(S)OC[C@H]3O[C@@H](n4ccc(N)nc4=O)[C@H](O)[C@@H]3OP(=O)(S)OC[C@H]3O[C@@H](n4ccc5c(=O)[nH]c(N)nc54)[C@H](O)[C@@H]3OP(=O)(S)OC[C@H]3O[C@@H](n4ccc(N)nc4=O)[C@H](O)[C@@H]3OP(=O)(S)OC[C@H]3O[C@@H](n4ccc(=O)[nH]c4=O)[C@H](O)[C@@H]3OP(=O)(S)OC[C@H]3O[C@@H](n4ccc(=O)[nH]c4=O)[C@H](O)[C@@H]3OP(=O)(S)OCC(O)COP(=O)(S)O[C@H]3[C@@H](O)[C@H](n4ccc(=O)[nH]c4=O)O[C@@H]3COP(=O)(S)O[C@H]3[C@@H](O)[C@H](n4ccc(=O)[nH]c4=O)O[C@@H]3COP(=O)(S)O[C@H]3[C@@H](O)[C@H](n4ccc(N)nc4=O)O[C@@H]3COP(=O)(S)O[C@H]3[C@@H](O)[C@H](n4ccc5c(=O)[nH]c(N)nc54)O[C@@H]3COP(=O)(S)O[C@H]3[C@@H](O)[C@H](n4ccc(N)nc4=O)O[C@@H]3COP(=O)(S)O[C@H]3[C@@H](O)[C@H](n4cnc5c(N)ncnc54)O[C@@H]3COP(=O)(S)O[C@H]3[C@@H](O)[C@H](n4ccc5c(=O)[nH]c(N)nc54)O[C@@H]3COP(=O)(S)O[C@H]3[C@@H](O)[C@H](n4ccc(=O)[nH]c4=O)O[C@@H]3COP(=O)(S)O[C@H]3[C@@H](O)[C@H](n4ccc(N)nc4=O)O[C@@H]3COP(=O)(S)O[C@H]3[C@@H](O)[C@H](n4cnc5c(N)ncnc54)O[C@@H]3COP(=O)(S)O[C@H]3[C@@H](O)[C@H](n4cnc5c(N)ncnc54)O[C@@H]3CO)[C@H]2O)c(=O)n1 (stereo not given in full)
2200 pg/mL: [16]
434 pg/mL: [17]
active: [1] Dose-dependent effect | [2] Dose-dependent effect | [3] Dose-dependent effect | [4] Dose-dependent effect | [5] Dose-dependent effect | [6] | [7] Dose-dependent effect | [8] Dose-dependent effect | [9] | [10] Dose-dependent effect | [11] | [12] | [13] | [15] Dose-dependent effect | [18] Dose-dependent effect
5880 pg/mL: [19]
39 pg/mL: [20]
1020 pg/mL: [14]

Nc1ccn([C@@H]2O[C@H](COP(=O)(S)O[C@H]3[C@@H](O)[C@H](n4cnc5c(N)ncnc54)O[C@@H]3COP(=O)(S)O[C@H]3[C@@H](O)[C@H](n4ccc5c(=O)[nH]c(N)nc54)O[C@@H]3COP(=O)(S)O[C@H]3[C@@H](O)[C@H](n4ccc(=O)[nH]c4=O)O[C@@H]3COP(=O)(S)O[C@H]3[C@@H](O)[C@H](n4ccc(=O)[nH]c4=O)O[C@@H]3COP(=O)(S)O[C@H]3[C@@H](O)[C@H](n4cnc5c(N)ncnc54)O[C@@H]3COP(=O)(S)O[C@H]3[C@@H](O)[C@H](n4cnc5c(N)ncnc54)O[C@@H]3CO)[C@@H](OP(=O)(S)OC[C@H]3O[C@@H](n4ccc5c(=O)[nH]c(N)nc54)[C@H](O)[C@@H]3OP(=O)(S)OC[C@H]3O[C@@H](n4ccc(N)nc4=O)[C@H](O)[C@@H]3OP(=O)(S)OC[C@H]3O[C@@H](n4ccc(=O)[nH]c4=O)[C@H](O)[C@@H]3OP(=O)(S)OC[C@H]3O[C@@H](n4ccc(=O)[nH]c4=O)[C@H](O)[C@@H]3OP(=O)(S)OCC(O)COP(=O)(S)O[C@H]3[C@@H](O)[C@H](n4ccc(=O)[nH]c4=O)O[C@@H]3COP(=O)(S)O[C@H]3[C@@H](O)[C@H](n4ccc(=O)[nH]c4=O)O[C@@H]3COP(=O)(S)O[C@H]3[C@@H](O)[C@H](n4ccc(N)nc4=O)O[C@@H]3COP(=O)(S)O[C@H]3[C@@H](O)[C@H](n4ccc5c(=O)[nH]c(N)nc54)O[C@@H]3COP(=O)(S)O[C@H]3[C@@H](O)[C@H](n4ccc(N)nc4=O)O[C@@H]3COP(=O)(S)O[C@H]3[C@@H](O)[C@H](n4cnc5c(N)ncnc54)O[C@@H]3COP(=O)(S)O[C@H]3[C@@H](O)[C@H](n4ccc5c(=O)[nH]c(N)nc54)O[C@@H]3COP(=O)(S)O[C@H]3[C@@H](O)[C@H](n4ccc(=O)[nH]c4=O)O[C@@H]3COP(=O)(S)O[C@H]3[C@@H](O)[C@H](n4ccc(=O)[nH]c4=O)O[C@@H]3COP(=O)(S)O[C@H]3[C@@H](O)[C@H](n4cnc5c(N)ncnc54)O[C@@H]3COP(=O)(S)O[C@H]3[C@@H](O)[C@H](n4cnc5c(N)ncnc54)O[C@@H]3CO)[C@H]2O)c(=O)n1 (stereo not given in full)
active: [1] Dose-dependent effect | [2] Dose-dependent effect | [3] Dose-dependent effect | [4] Dose-dependent effect | [5] Dose-dependent effect | [6] | [7] Dose-dependent effect | [8] Dose-dependent effect | [9] | [10] Dose-dependent effect | [11] | [12] | [13] | [15] Dose-dependent effect | [18] Dose-dependent effect
104 pg/mL: [20]
2230 pg/mL: [16]
453 pg/mL: [14]
5500 pg/mL: [19]
149 pg/mL: [17]
